Measured values published in ChEMBL document CHEMBL5370658, “Development of First-in-Class Dual Sirt2/HDAC6 Inhibitors as Molecular Tools for Dual Inhibition of Tubulin Deacetylation” (J Med Chem, 2023).
Active and inactive are the calls of the source.

Experiments:
[1] = biological target: Histone deacetylase 4 (Homo sapiens) (UniProt P56524); assay: Inhibition of HDAC4 (unknown origin) using Abz-SRGGK(STFA)FRR-NH2 as substrate at 6 to 20000 nM preincubated for 5 mins followed by substrate addition and measured every 30 secs for 30 mins by continuous fluorescence based assay; settings: dose 6-20000 nM, time 35.0 min
Summary of the method: (§1)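 Continuous fluorescence assay in 20 mM HEPES pH 7.4, 140 mM NaCl, 10 mM KCl, 1 mM TCEP, 0.2 mg/mL BSA, 3% DMSO final. Enzyme (HDAC4 5 nM, HDAC5 10 nM, HDAC7 5 nM, HDAC9 20 nM) preincubated with inhibitor at room temperature. HDAC10 (5 nM) instead in 20 mM HEPES pH 7.4, 0.5 mg/mL BSA. Initial slope used as activity.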

[2] = biological target: T1, Polyamine deacetylase HDAC10 (Homo sapiens) (UniProt Q969S8); assay: Inhibition of HDAC10 (unknown origin) using Abz-SRGGK(STFA)FRR-NH2 as substrate at 6 to 20000 nM preincubated for 5 mins followed by substrate addition and measured every 30 secs for 30 mins by continuous fluorescence based assay; settings: dose 6-20000 nM, time 35.0 min; summary of the method: as §1
T1 sequence (whole entry): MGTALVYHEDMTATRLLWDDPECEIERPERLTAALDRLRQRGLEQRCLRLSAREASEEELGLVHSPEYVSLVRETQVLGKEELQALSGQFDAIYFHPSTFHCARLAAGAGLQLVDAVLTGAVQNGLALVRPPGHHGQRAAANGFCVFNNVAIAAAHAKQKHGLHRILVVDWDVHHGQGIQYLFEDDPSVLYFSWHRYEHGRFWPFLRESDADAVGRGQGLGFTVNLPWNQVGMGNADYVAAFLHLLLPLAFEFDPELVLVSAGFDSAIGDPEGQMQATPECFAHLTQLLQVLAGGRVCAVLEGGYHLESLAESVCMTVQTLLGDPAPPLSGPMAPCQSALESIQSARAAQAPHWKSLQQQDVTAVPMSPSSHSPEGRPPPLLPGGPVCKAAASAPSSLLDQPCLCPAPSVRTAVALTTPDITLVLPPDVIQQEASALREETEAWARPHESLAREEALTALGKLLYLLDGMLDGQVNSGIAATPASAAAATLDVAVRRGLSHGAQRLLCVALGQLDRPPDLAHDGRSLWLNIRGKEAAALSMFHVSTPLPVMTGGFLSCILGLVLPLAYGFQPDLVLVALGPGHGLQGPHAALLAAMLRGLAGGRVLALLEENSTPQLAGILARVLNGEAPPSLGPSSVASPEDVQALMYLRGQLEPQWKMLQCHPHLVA

[3] = biological target: NAD-dependent protein deacylase sirtuin-6 (Homo sapiens) (UniProt Q8N6T7); assay: Inhibition of Sirt6 (unknown origin) using Ac-EALPKK(Myr)Y(NO2)GG-NH2 as substrate at 20 to 500 uM preincubated for 5 mins followed by enzyme addition and measured after 1 hr by RP-HPLC analysis; settings: dose 20-500 µM, time 65.0 min
Summary of the method: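 Discontinuous HPLC assay, 120 µL in 20 mM Tris pH 7.8, 150 mM NaCl, 5 mM MgCl2, 0.2 mg/mL BSA, 5% DMSO. Inhibitor preincubated at 37 °C with NAD+ (1 mM) and substrate (Sirt5 5 µM; Sirt6 20 µM). Started with enzyme (Sirt5 100 nM; Sirt6 500 nM). Quenched with TFA/ACN. Sirt5 read by A220, Sirt6 by A360 (nitrotyrosine). Performed once in duplicates; IC50 by nonlinear regression.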

[4] = biological target: T2, Protein deacetylase HDAC6 (Homo sapiens) (UniProt Q9UBN7); assay: Binding affinity to HDAC6 in human MCF7 cells assessed as target engagement by measuring rescue of PROTAC induced protein degradation at 20 uM preincubated with compound for 30 mins followed by PROTAC 4-((5-(8-(2-((2-(2,6-dioxopiperidin-3-yl)-1,3-dioxoisoindolin-4 yl)oxy)acetamido)octanamido)-2-meth …; type: cell-based; settings: time 6.5 hrs
T2 sequence (whole entry): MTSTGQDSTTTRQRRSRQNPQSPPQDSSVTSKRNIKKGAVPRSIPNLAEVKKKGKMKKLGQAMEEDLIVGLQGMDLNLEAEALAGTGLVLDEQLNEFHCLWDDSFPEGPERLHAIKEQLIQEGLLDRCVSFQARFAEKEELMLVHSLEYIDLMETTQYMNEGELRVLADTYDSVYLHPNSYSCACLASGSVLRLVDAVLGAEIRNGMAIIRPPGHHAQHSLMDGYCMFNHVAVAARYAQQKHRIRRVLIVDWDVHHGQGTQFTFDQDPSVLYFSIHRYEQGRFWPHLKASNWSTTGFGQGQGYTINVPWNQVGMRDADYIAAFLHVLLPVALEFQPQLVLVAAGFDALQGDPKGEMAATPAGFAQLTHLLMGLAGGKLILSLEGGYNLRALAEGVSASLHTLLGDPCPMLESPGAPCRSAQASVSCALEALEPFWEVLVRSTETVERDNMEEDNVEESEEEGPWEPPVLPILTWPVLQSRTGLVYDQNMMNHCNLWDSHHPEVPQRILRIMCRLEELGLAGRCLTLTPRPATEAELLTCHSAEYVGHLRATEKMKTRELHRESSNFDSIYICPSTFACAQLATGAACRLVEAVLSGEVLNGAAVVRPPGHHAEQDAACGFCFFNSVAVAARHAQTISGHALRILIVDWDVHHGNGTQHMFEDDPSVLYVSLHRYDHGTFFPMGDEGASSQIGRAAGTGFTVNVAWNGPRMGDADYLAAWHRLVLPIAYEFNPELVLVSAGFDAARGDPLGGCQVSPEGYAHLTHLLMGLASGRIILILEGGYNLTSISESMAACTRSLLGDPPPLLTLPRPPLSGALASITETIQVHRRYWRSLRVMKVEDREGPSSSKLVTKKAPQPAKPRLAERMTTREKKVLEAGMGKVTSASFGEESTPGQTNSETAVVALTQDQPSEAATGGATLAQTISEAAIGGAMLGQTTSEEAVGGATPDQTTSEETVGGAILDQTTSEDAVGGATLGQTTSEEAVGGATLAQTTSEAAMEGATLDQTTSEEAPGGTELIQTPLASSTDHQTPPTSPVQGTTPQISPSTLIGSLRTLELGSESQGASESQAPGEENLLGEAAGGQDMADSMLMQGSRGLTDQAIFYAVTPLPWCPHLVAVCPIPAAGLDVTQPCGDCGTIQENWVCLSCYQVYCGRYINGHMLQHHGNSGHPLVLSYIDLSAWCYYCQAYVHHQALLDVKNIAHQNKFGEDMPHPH

HGC-27 = assay: Cytotoxicity against human HGC-27 cells assessed as reduction in cell viability incubated for 72 hrs by MTS assay; type: functional, cell-based
Summary of the method: (§2)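 Cell viability EC50 from at least two independent experiments, each run in triplicate. Results are compared by t-test.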

W1 Ovarian cancer cell = assay: Cytotoxicity against human W1 Ovarian cancer cells assessed as reduction in cell viability incubated for 72 hrs by MTT assay; type: functional, cell-based; summary of the method: as §2
MCF7 = assay: Cytotoxicity against human MCF7 cells assessed as reduction in cell viability incubated for 72 hrs by MTT assay; type: functional, cell-based; summary of the method: as §2
PC-3M-luc [5] = assay: Cytotoxicity against human PC-3M-luc cells assessed as reduction in cell viability incubated for 72 hrs by MTS assay; type: functional, cell-based; summary of the method: as §2
PC-3M-luc [6] = settings: Homo sapiens, dose 20.0 µM, time 5.0 hrs

Sequence of Histone deacetylase 4 (Homo sapiens) (P56524 whole entry): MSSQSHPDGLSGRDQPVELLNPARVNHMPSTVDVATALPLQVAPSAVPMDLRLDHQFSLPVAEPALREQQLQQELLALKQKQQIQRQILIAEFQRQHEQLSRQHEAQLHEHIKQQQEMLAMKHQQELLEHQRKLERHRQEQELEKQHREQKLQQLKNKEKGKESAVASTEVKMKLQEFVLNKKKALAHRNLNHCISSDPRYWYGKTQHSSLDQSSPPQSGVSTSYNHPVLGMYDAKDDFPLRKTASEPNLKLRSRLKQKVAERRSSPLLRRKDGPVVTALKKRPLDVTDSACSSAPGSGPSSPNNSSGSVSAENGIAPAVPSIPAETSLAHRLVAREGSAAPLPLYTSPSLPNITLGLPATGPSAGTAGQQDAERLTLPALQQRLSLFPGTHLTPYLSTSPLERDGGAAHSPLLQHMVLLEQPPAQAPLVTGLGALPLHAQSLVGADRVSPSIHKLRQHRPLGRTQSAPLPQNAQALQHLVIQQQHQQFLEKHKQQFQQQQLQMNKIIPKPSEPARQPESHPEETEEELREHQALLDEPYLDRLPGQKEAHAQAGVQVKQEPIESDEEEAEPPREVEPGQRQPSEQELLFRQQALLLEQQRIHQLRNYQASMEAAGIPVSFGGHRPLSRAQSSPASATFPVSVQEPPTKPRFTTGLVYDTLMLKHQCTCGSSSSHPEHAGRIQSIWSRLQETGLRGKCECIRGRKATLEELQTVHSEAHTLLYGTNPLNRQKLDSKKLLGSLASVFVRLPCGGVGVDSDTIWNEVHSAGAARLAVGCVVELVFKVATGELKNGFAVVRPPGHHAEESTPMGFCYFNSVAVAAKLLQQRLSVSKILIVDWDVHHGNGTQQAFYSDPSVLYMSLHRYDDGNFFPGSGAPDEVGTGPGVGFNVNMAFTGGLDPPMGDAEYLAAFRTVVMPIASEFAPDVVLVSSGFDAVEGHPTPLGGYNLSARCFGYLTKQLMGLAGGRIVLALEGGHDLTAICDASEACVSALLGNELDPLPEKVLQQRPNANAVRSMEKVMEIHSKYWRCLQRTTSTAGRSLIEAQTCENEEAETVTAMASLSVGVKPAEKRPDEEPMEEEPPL
Sequence of NAD-dependent protein deacylase sirtuin-6 (Homo sapiens) (Q8N6T7 whole entry): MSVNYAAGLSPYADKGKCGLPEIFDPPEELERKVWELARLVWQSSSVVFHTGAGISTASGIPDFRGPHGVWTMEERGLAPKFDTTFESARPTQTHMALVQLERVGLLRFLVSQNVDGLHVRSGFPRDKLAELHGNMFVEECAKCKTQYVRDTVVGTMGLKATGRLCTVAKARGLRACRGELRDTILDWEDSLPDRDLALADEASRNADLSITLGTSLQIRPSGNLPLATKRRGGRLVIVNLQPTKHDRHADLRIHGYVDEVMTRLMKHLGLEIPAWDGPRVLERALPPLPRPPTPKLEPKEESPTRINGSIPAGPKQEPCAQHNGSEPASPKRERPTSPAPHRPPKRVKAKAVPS

CCCCN(Cc1ccc(C(=O)NO)cc1)C(=O)CCCCn1cc(COc2cccc(Cc3cnc(NC(=O)CSc4nc(C)cc(C)n4)s3)c2)nn1
inactive: inhibition [1] | inhibition [2] | inhibition [3]
active: Activity [4] | Activity (HGC-27) | Activity (W1 Ovarian cancer cell) | Activity (MCF7) | Activity (PC-3M-luc [5]) | inhibition (PC-3M-luc [6])
